Assay results collected from several papers.
EGFR del746-750: Epidermal growth factor receptor (EGFR, Homo sapiens, UniProt P00533, del746-750)
EGFR L858R/T790M: Epidermal growth factor receptor (EGFR, Homo sapiens, UniProt P00533, L858R/T790M)
EGFR: Epidermal growth factor receptor (EGFR, Homo sapiens, UniProt P00533)
EGFR del752-759: Epidermal growth factor receptor (EGFR, Homo sapiens, UniProt P00533, del752-759)
EGFR L858R: Epidermal growth factor receptor (EGFR, Homo sapiens, UniProt P00533, L858R)
EGFR G719S: Epidermal growth factor receptor (EGFR, Homo sapiens, UniProt P00533, G719S)
EGFR del747-752/P753S: Epidermal growth factor receptor (EGFR, Homo sapiens, UniProt P00533, del747-752/P753S)
EGFR G719C: Epidermal growth factor receptor (EGFR, Homo sapiens, UniProt P00533, G719C)
EGFR del747-750/T751S: Epidermal growth factor receptor (EGFR, Homo sapiens, UniProt P00533, del747-750/T751S)
EGFR T790M: Epidermal growth factor receptor (EGFR, Homo sapiens, UniProt P00533, T790M)

Compound	target	assay	conditions	remaining binding
O=C(c1ccc(Nc2ncc(Cl)c(-c3cc4ccccc4s3)n2)cc1)N1CCC(N2CCCC2)CC1	EGFR del746-750	binding, competition with immobilised ligand	1 µM	79%
N[C@@H]1CCN(c2nccc(-c3cnn4ncccc34)n2)C1	EGFR L858R/T790M	binding	1 µM	100%
COc1cnc(Nc2cccc(S(N)(=O)=O)c2)nc1N1CCN(c2ccccc2)CC1	EGFR	binding, competition with immobilised ligand	1 µM	100%
O=C(NCCCN1CCOCC1)c1ccc(Nc2nccc(-c3cc4ccccc4s3)n2)cc1	EGFR del752-759	binding, competition with immobilised ligand	1 µM	100%
CCC(=N\O)/C(C)=C/c1ccc(F)cc1	EGFR L858R	cell-free assay, competition with immobilised ligand	1 µM	65%
C[C@@H]1CCN(c2nccc(-c3cnn4ncccc34)n2)C1	EGFR G719S	binding	1 µM	74%
COc1cnc(Nc2cccc(S(N)(=O)=O)c2)nc1N1CCN(c2ccccc2)C(=O)C1	Epidermal growth factor receptor (EGFR, Homo sapiens, UniProt P00533, A750P/del747-749)	binding, competition with immobilised ligand	1 µM	92%
O=C(N1CCS(=O)(=O)CC1)N1C[C@H](c2ccc(OC(F)(F)F)cc2)C[C@H](c2nc(C3CC3)no2)C1	EGFR L858R	cell-free assay, competition with immobilised ligand	1 µM	100%
COc1ncc2cc3ccccc3nc2c1C#N	EGFR	cell-free assay, competition with immobilised ligand	5 µM	94%
O=C(NCCCN1CCOCC1)c1ccc(Nc2ncc(Cl)c(-c3ccc(Cl)s3)n2)cc1	EGFR del752-759	binding, competition with immobilised ligand	1 µM	92%
CS(=O)(=O)N1CCCC(NC(=O)[C@H](CCC2CCCCC2)NC(=O)c2ccc(CNc3ncnc4c3nnn4-c3ccccc3)cc2)C1 (some centres unmarked)	EGFR del747-752/P753S	cell-free assay, competition with immobilised ligand	0.1 µM	66%
CN(C)c1nccc(-c2cnn3ncccc23)n1	EGFR	binding	1 µM	100%
Nc1ncc2c(n1)-c1c([nH]c3ccc(C#CC4CC4)cc13)CCCC2	EGFR G719C	binding, competition with immobilised ligand	1 µM	91%
c1cncc(-c2cccc(Nc3nccc(NC4CCCCC4)n3)c2)c1	EGFR del747-752/P753S	binding, competition with immobilised ligand	10 µM	42%
CC1CCCN1c1nccc(-c2cnn3ncccc23)n1 (centres unmarked)	Epidermal growth factor receptor (EGFR, Homo sapiens, UniProt P00533, L861Q)	binding	1 µM	100%
CCN1CCN(Cc2ccc(C(=O)Nc3ccc(C)c(Oc4ccc5c(c4)CC(=O)N5)c3)cc2C(F)(F)F)CC1	EGFR del747-752/P753S	binding, competition with immobilised ligand	1 µM	100%

Compound	target	assay	conditions	remaining binding
F[C@@H]1CCN(c2nccc(-c3cnn4ncccc34)n2)C1	EGFR G719S	binding	1 µM	100%
CC(=O)Nc1c(C(C)=O)c(=O)n(C)c2nc(-c3ccc(Cl)cc3Cl)c(-c3ccc(Cl)cc3)cc12	EGFR del747-750/T751S	cell-free assay, competition with immobilised ligand	1 µM	100%
O=C(NCC1CCOCC1)c1n[nH]cc1NC(=O)c1c(F)cccc1F	EGFR T790M	binding, competition with immobilised ligand	1 µM	93%
CNCc1ccccc1-c1csc([C@@H](C)Nc2nc(C)nc3cc(OC)c(OC)cc23)c1	EGFR del752-759	cell-free assay, competition with immobilised ligand	1 µM	63%
O=C(c1ccc(Nc2ncc(Cl)c(-c3ccc(Cl)s3)n2)cc1)N1CCC(N2CCCC2)CC1	EGFR G719C	binding, competition with immobilised ligand	1 µM	100%
CNC(=O)[C@@H]1CC[C@@H](n2c(-c3ccc4cnccc4c3)nc3ccc(C(=O)NCc4cccc(C(N)=O)c4)cc32)C1	EGFR del746-750	binding, competition with immobilised ligand	1 µM	90%
COc1ccnn2ncc(-c3ccnc(N(C)C)n3)c12	EGFR del752-759	binding	1 µM	86%
O=C1NC(c2ccccn2)Sc2ccccc21 (centres unmarked)	EGFR del747-750/T751S	cell-free assay, competition with immobilised ligand	1 µM	68%
CN1CCN(c2ccc(Nc3nccc(-c4ccccc4)n3)cc2C(F)(F)F)CC1	EGFR del752-759	binding	10 µM	100%
O=C(c1ccc(Nc2nccc(-c3cc4ccccc4s3)n2)cc1)N1CCC(N2CCCC2)CC1	EGFR	binding, competition with immobilised ligand	1 µM	97%
C[C@@H](c1cccc(C#N)c1)n1cc(Cl)cc(C(N)=O)c1=N	EGFR L858R	cell-free assay, competition with immobilised ligand	1 µM	100%
O=C(Nc1c[nH]nc1C(=O)NC1CCNCC1)c1cc(F)cc(F)c1	EGFR T790M	binding, competition with immobilised ligand	1 µM	100%
CN(CCCC(F)(F)F)c1nccc(-c2cnn3ncccc23)n1	EGFR G719C	binding	1 µM	100%
CN1CCN(c2ccc(Nc3nccc(-c4cccc([N+](=O)[O-])c4)n3)cc2C(F)(F)F)CC1	EGFR L858R/T790M	binding	10 µM	29%
Cc1cnc(Nc2ccc(C(=O)N3CCC(N4CCCC4)CC3)cc2)nc1-c1cc2ccccc2s1	EGFR del747-750/T751S	binding, competition with immobilised ligand	1 µM	97%
O=C(NC[C@@H]1[C@H]2CN(C(=O)OCc3cc(C(F)(F)F)cc(C(F)(F)F)c3)C[C@@H]12)c1ccc2[nH]nnc2c1	EGFR L858R	cell-free assay, competition with immobilised ligand	1 µM	100%
